Experimental data of several laboratories.
Lines come from different studies, so protocols differ.
Organism: Trypanosoma brucei
Effect on: parasite growth

| Compound | assay | test system | conditions | quantity | result |
| --- | --- | --- | --- | --- | --- |
| COc1ccc(-c2oc3ncnc(N)c3c2-c2ccc(NC(=O)Nc3cc(C(F)(F)F)ccc3F)cc2)cc1 | – | – | – | EC50 | 1580 nM |
| CCOC(=O)C1CCCN1C(=O)c1ccc(NCc2cnc3nc(N)nc(N)c3n2)cc1 (stereo not drawn) | resazurin | – | 10 µM, 72 h | inhibition | 30% |
| COc1cc2c(cc1Nc1nc(N3CCc4ccccc43)c3cc[nH]c3n1)N(C(=O)CN(C)C)CC2 | – | – | – | EC50 | 100 nM |
| COc1c(Br)cc(Br)cc1CN[C@H]1CCCN(c2nc3nc(Cl)ccc3[nH]2)C1 | – | – | – | EC50 | 40 nM |
| Nc1nc(N)c2nc(CNc3ccc(C(=O)c4ccccc4)cc3)cnc2n1 | resazurin | – | 10 µM, 72 h | inhibition | 76% |
| Cc1ccc2nc(-c3ccc(F)c(F)c3)c(CN3CCN(C4CCCCC4)CC3)n2c1 | – | – | 48 h | EC50 | > 20000 nM |
| CONC(=O)CN1C(=O)CNC2(C1=O)C1CC3CC(C1)CC2C3 (stereo not drawn) | – | – | pH 7.4, blood stage | IC50 | 542000 nM |
| OC(c1ccccc1)c1ccccc1 | – | – | – | EC50 | > 100000 nM |
| CC1CS(=O)(=O)CCN1/N=C/c1ccc([N+](=O)[O-])o1 (stereo not drawn) | – | – | – | IC50 | 3500 nM |
| N=C(N)c1ccc(OCCCCCOc2ccc(C(=N)N)cc2)cc1 | resazurin | RHODESIENSE STIB900 | – | IC50 | 1.8 nM |
| Cc1ccc(C(=O)Nc2ccc(S(=O)(=O)O)c3cc(S(=O)(=O)O)cc(S(=O)(=O)O)c23)cc1NC(=O)c1cccc(NC(=O)Nc2cccc(C(=O)Nc3cc(C(=O)Nc4ccc(S(=O)(=O)O)c5cc(S(=O)(=O)O)cc(S(=O)(=O)O)c45)ccc3C)c2)c1 | resazurin | – | – | IC50 | 60 nM |
| Nc1nc(N)c2nc(C(=O)NCc3ccccc3)cnc2n1 | resazurin | – | 10 µM, 72 h | inhibition | 19% |
| Cc1c2ccc(N(C)c3ccnc(Nc4cccc(S(N)(=O)=O)c4)n3)cc2nn1C | – | – | – | EC50 | 5010 nM |
| ClCCOC(c1ccccc1)c1ccccc1 | – | – | – | EC50 | 32100 nM |
| O=C(Nc1ccc2c(c1)B(O)OC2)Nc1ccc(F)c(C(F)(F)F)c1 | – | RHODESIENSE STIB900 | – | IC50 | 520 nM |
| CS(=O)(=O)CCNCc1cc(-c2cc3c(Nc4ccc(OCc5cccc(F)c5)c(Cl)c4)ncnc3s2)cs1 | – | – | – | EC50 | 794 nM |
| Nc1nc(N)c2nc(CNc3cccc4ccccc34)cnc2n1 | resazurin | – | 10 µM, 72 h | inhibition | 31% |
| CCS(=O)(=O)N(C)c1ccc(NC(=O)c2cccc(C(=N)N)c2)cc1OCc1ccc(C(=N)N)cc1 | – | – | – | IC50 | 500 nM |
| Cc1ccc2nc(-c3ccc(F)c(F)c3)c(CN3CCC(Cc4ccccc4)CC3)n2c1 | – | – | 48 h | EC90 | 18100 nM |
| NC(=O)CN1C(=O)CNC2(C1=O)C1CC3CC(C1)CC2C3 (stereo not drawn) | – | – | pH 7.4, blood stage | IC50 | 200000 nM |
| N=C(N)c1ccc(OCCCCCOc2ccc(C(=N)N)cc2)cc1 | – | – | – | EC50 | 5.4 nM |
| CCOC(=O)C1CCN(C(=O)c2ccc(N(C)Cc3cnc4nc(N)nc(N)c4n3)cc2)CC1 | resazurin | – | 10 µM, 72 h | inhibition | 47% |
| CCCN1CCC(c2ccc(Nc3nc(Nc4cc(F)ccc4C(N)=O)c4cc[nH]c4n3)c(OC)c2)CC1 | – | – | – | EC50 | 1580 nM |
| COC(=O)C1CCN(C(=O)c2ccc(N(CCO)Cc3cnc4nc(N)nc(N)c4n3)cc2)CC1 | resazurin | – | 10 µM, 72 h | inhibition | 9% |
| Cc1nn(C)c2cc(N(C)c3ccnc(Nc4cccc(S(N)(=O)=O)c4)n3)ccc12 | – | – | – | EC50 | 316 nM |
| NC(=O)C1CCN(C(=O)c2ccc(NCc3cnc4nc(N)nc(N)c4n3)cc2)CC1 | resazurin | – | 10 µM, 72 h | inhibition | 12% |
| C[C@@H](Oc1cc(-n2cnc3ccc(OCC4CCN(C)CC4)cc32)sc1C(N)=O)c1ccccc1Cl | – | – | – | EC50 | 15.8 nM |
| Cc1ccc2nc(-c3ccc(Cl)cc3)cn2c1 | – | – | 48 h | EC50 | 10400 nM |
| C#CCN(Cc1cnc2nc(N)nc(N)c2n1)c1ccc(C(=O)N2CCC(C(=O)OC)CC2)cc1 | resazurin | – | 10 µM, 72 h | inhibition | 23% |
| COc1cc(Nc2ncc3c(C)nc(-c4cccc(Oc5ccccc5)c4)n3n2)cc(OC)c1OC | – | – | – | EC50 | 794 nM |
